Source: PubChem BioAssay AID1325 (NMMLSC, 2008)
Among all 190,000 compounds or so, about 200 (0.11%) were called active.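 The calls were made as follows: active = inhibition above 80%; inactive = the rest.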 This excerpt belongs to a sample that is enriched for actives.

biological target: Broad substrate specificity ATP-binding cassette transporter ABCG2 (Homo sapiens) (UniProt Q9UNQ0); assay: blockers of JC-1 export by ABCG2 – multiplex with ABCB1, IgMXP3 cells, flow cytometry, primary screen (AID 1325); conditions: JC-1 efflux, at 6.6 µM, hits give high values
Sequence (Q9UNQ0 whole entry, looked up): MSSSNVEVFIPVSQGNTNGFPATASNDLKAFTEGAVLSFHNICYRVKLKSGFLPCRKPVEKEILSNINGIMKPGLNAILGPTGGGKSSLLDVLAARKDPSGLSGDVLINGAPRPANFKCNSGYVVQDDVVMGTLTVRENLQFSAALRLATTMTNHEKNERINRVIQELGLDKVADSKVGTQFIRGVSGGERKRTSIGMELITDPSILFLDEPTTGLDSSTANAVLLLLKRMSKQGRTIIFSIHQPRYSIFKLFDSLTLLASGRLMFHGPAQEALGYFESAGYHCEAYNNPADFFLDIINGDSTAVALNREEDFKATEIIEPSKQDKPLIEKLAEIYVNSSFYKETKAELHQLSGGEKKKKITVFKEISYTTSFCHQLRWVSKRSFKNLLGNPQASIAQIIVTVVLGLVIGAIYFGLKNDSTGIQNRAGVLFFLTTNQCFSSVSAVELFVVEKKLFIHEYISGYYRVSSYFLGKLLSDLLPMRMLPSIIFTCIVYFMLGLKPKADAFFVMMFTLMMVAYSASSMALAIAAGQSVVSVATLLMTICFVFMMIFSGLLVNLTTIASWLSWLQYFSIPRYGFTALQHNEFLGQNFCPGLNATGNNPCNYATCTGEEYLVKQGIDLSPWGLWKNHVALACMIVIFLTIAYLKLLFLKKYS
How it was run: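 Test system: IgMXP3 (ABCG2) plus far-red-tagged CCRF-Adr (ABCB1) cells / Amount: 3 million cells/mL in well / Reagent: JC-1 transporter substrate / Timing: 10 min compound exposure, 25 °C / Signal: flow cytometry, 530 nm JC-1 signal / Read-out: percent efflux inhibition, scaled nicardipine 100% to DMSO 0% / Benchmarks: nicardipine as high control, DMSO as low control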

inhibition, inactive:
CN(C)C(=O)c1cccn(Cc2cccc(C(F)(F)F)c2)c1=O -0.69%, Clc1ccc(-c2ncc3ccccn23)c(Cl)c1 -0.33%, O=S(=O)(Nc1ncccn1)c1ccc(NS(=O)(=O)c2cccc(Cl)c2Cl)cc1 0.94%, C[N+]1(CC(O)COc2ccccc2)CCN(C(=O)c2ccc([N+](=O)[O-])cc2)CC1 (stereo not given) 4.9%, CCCCn1c(=O)c(CCC(=O)OCC(=O)Nc2ccc(C)c(Cl)c2)nc2ccccc21 2.45%, CCC(C(=O)OCC(=O)Nc1ccccc1-c1ccccc1)c1ccccc1 (stereo not given) 3.04%, Cc1ccc2c(c1)C(O)(CC(=O)c1cccc(-n3cccc3)c1)C(=O)N2 (stereo not given) 16.3%, COc1ccc(N2C(=O)/C(=C\c3ccco3)N=C2SCC(N)=O)cc1Cl 0.72%, Cc1ncc([N+](=O)[O-])n1CCOC(=O)c1ccc(Br)cc1 9.29%, CC(C)(C)C(=O)CN1C2=NCCN2c2ccccc21 2.76%, COc1ccc(C(=O)Nc2ccc(-n3nncc3C(C)(C)C)cc2)cc1 1.71%, O=C(Cc1csc(Nc2nc(=S)[nH]c3ccccc23)n1)NCCCN1CCN(c2cccc(Cl)c2)CC1 3.5%, O=C1NC(c2ccc(-c3ccccc3[N+](=O)[O-])o2)C(C(=O)c2ccc(Cl)cc2)C(O)(C(F)(F)F)N1 (stereo not given) 14.6%, Clc1ncn(CCOc2ccccc2)c1Cl 1.15%, Cc1ccc(NC(=O)NC(=O)CSc2nnc(-c3ccc(OC(F)F)cc3)n2N)c(C)c1 4.7%, CCN1CCN(C(=O)CN(C)S(=O)(=O)c2ccc3ccccc3c2)CC1 0.1%, N#C/C(=C/c1ccc(N2CCOCC2)o1)C(=O)N1CCOCC1 7.86%, CCOC(=O)C1=C(CC)OC(N)=C(C#N)C1c1ccc(F)cc1F (stereo not given) -0.41%, CC(CO)NCC12CC3CC(CC(C3)C1)C2 (stereo not given) -2.66%, CSc1ccc(CN2C(=O)NC3(CCCCCC3)C2=O)cc1 -1.59%, CC(CNc1ccc([N+](=O)[O-])c2cccnc12)Nc1c([N+](=O)[O-])cc(C(F)(F)F)cc1[N+](=O)[O-] (stereo not given) 23.1%, Cc1nc2cc(NCc3cccs3)ccc2n1C 0.91%, O=C(c1ccc(-c2ccccc2)cc1)C1CCCN(C(=O)c2cncs2)C1 (stereo not given) 3.81%, CC(=O)Nc1sc2c(c1C(c1cccc(F)c1)N1CCN(CCO)CC1)CCCC2 (stereo not given) -0.02%, COc1ccc(CNC(=O)CN(Cc2ccc(Cl)cc2)S(C)(=O)=O)cc1 3.97%, Cc1cc(OC(=O)c2ccccc2Cl)ccc1N1C(=O)CCC1=O 21.3%, O=C(NC1CCN(Cc2ccccc2)CC1)c1cc(Br)c(Br)[nH]1 4.52%, CCN(C(=O)Cc1nc(N)n[nH]1)C1(C(=O)Nc2ccccc2)CCCCC1 2.7%

inhibition, active:
CCOCC(=O)Nc1sc2c(c1C(=O)OCC)CCCC2 104%, COc1ccc(C)cc1NC(=O)C(Sc1ccccc1)c1ccccc1 (stereo not given) 91.6%
